According to ChEMBL document CHEMBL6115035 (J Med Chem, 2025):
Each block holds one compound with its values, some of them ahead of it. Activity calls are given as the source filed them. No cut-off for these calls is given here.

Columns and labels:
[1] = target: Cyclin-dependent kinase 13 (Homo sapiens) (UniProt Q14004); test: Binding affinity to CDK13 in human VCaP cells incubated for 4 hrs by streptavidin-biotin pull down assay; assay type: cell-based
Procedure, shortened: (§1)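 VCaP cells were treated with a biotinylated probe for 4 h and lysed in RIPA buffer. Lysate was incubated with streptavidin beads overnight at 4 °C. Beads were washed three times with PBST (0.1% Tween) and eluted in 2X SDS loading buffer. Proteins were separated by SDS-PAGE.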

[2] = target: Cyclin-dependent kinase 12 (Homo sapiens) (UniProt Q9NYV4); test: Binding affinity to CDK12 in human VCaP cells incubated for 4 hrs by streptavidin-biotin pull down assay; assay type: cell-based; procedure, shortened: as §1
VCaP [3] = test: Antitumor activity against human VCaP cells xenografted in mouse assessed as reduction in tumor growth at 0.5 to 1.5 mg/kg, ip treated for 27 days; assay type: functional, organism-based; conditions: dose 0.5-1.5 mg/kg, time 27.0 day
Procedure, shortened: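 VCaP CRPC cells (5×10^6) were injected […] NSG or CB17SCID mice. Dosing began at tumours of ~200–400 mm3: 0.5 or 1.5 mg/kg i.p. for 27 days. Vehicle was 20% PEG400, 6% Cremophor EL, 74% PBS. Tumours were collected at the end for Western blot.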

VCaP [4] = test: Antiproliferative activity against human VCaP cells assessed as irreversible cell growth inhibition pretreated for 6 hrs followed by compound washout and subsequent addition of compound-free medium measured after 5 days by Cell Titer-Glo assay; assay type: functional, cell-based
Procedure, shortened: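 VCaP cells (DMEM GlutaMAX, 10% FBS) were exposed to compound for 6 h. The compound was then removed and cells were grown in compound-free medium for 5 days before the viability read-out.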

VCaP [5] = test: Antiproliferative activity against human VCaP cells measured after 5 days by Cell Titer-Glo assay; assay type: functional, cell-based; conditions: 120 h
Procedure, shortened: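 Cells were seeded and incubated overnight at 37 °C, 5% CO2. Serial compound dilutions were then added. Viability was read by CellTiter-Glo luminescence after 5 days, and IC50 was obtained by curve fitting.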

CDK8/Cyclin C = CDK8/Cyclin C (Homo sapiens, UniProt P49336); test: Inhibition of CDK8/Cyclin C (unknown origin) by ADP-Glo kinase assay; assay type: protein-complex assay
CDK7/Cyclin H/MNAT1 = CDK7/Cyclin H/MNAT1 (Homo sapiens, UniProt P50613); test: Inhibition of CDK7/cyclin H/MAT1 (unknown origin) by ADP-Glo kinase assay; assay type: protein-complex assay
Chain of CDK7/Cyclin H/MNAT1 (P51946 whole entry): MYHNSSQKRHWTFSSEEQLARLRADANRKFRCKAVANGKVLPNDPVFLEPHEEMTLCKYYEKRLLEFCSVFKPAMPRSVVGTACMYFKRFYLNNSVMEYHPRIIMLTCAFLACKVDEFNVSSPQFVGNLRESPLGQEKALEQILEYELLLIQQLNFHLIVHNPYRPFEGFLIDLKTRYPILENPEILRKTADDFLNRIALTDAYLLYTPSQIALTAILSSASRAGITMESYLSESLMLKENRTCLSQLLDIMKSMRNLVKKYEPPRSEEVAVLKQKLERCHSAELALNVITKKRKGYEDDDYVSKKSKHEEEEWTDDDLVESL
Chain of CDK7/Cyclin H/MNAT1 (P50613 whole entry): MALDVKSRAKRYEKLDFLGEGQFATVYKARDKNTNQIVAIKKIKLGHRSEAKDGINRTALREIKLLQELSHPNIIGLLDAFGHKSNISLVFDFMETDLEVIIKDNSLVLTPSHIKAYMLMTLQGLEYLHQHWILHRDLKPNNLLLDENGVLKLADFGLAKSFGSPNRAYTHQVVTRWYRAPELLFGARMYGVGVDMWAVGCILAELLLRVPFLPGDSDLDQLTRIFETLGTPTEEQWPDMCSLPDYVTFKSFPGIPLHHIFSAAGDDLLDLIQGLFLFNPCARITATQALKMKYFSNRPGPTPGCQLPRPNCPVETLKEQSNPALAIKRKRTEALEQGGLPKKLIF
Chain of CDK7/Cyclin H/MNAT1 (P51948 whole entry, further chain): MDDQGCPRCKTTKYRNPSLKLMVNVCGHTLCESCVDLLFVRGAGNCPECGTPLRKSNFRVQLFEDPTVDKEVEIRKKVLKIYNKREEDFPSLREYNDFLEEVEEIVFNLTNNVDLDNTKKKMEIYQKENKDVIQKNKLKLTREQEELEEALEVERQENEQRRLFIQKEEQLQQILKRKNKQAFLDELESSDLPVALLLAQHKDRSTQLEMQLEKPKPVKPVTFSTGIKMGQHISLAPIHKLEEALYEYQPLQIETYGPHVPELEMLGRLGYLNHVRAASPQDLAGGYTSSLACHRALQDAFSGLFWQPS

CDK9/Cyclin K = CDK9/Cyclin K (Homo sapiens, UniProt P50750); test: Inhibition of CDK9/Cyclin K (unknown origin) by ADP-Glo kinase assay; assay type: protein-complex assay
Chain of CDK9/Cyclin K (P50750 whole entry): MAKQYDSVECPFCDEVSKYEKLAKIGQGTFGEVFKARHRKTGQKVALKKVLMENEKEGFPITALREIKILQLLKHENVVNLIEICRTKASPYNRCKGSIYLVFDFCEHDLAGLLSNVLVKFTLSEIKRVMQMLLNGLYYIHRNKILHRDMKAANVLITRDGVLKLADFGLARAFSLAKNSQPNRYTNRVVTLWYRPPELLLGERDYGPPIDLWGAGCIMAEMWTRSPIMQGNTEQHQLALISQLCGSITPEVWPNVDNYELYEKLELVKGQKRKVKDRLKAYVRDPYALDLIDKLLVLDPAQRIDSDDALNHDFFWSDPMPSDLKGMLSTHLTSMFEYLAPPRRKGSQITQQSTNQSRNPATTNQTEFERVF
Chain of CDK9/Cyclin K (O75909 whole entry, further chain): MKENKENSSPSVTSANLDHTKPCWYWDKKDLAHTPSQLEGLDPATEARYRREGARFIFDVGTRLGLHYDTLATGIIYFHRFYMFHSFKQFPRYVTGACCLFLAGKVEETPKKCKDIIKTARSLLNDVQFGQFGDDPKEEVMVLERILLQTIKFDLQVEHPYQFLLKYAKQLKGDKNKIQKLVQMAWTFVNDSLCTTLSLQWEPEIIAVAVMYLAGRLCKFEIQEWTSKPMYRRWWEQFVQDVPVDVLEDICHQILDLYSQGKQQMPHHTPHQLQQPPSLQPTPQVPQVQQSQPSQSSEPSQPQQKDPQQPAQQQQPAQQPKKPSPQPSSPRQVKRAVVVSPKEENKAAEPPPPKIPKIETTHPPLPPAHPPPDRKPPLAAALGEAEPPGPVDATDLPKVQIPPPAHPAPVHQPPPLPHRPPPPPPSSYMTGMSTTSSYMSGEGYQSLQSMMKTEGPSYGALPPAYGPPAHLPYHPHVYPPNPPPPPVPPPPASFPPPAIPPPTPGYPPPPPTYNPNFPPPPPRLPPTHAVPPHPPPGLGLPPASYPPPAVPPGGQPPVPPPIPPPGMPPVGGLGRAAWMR

[6] = target: T1, Cyclin-dependent kinase 5/CDK5 activator 1 (Homo sapiens, UniProt Q00535); test: Inhibition of CDK5/p35NCK (unknown origin) by ADP-Glo kinase assay; assay type: protein-complex assay
T1 sequence (Q00535 whole entry): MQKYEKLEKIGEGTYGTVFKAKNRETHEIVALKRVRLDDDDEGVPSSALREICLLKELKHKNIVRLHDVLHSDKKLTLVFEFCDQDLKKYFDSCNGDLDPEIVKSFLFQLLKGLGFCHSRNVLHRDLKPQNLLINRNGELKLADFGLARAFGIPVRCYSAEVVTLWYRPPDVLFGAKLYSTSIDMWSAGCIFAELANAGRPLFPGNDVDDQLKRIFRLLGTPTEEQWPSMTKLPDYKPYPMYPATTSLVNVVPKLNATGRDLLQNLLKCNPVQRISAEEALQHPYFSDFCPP
T1 sequence (Q15078 whole entry, further chain): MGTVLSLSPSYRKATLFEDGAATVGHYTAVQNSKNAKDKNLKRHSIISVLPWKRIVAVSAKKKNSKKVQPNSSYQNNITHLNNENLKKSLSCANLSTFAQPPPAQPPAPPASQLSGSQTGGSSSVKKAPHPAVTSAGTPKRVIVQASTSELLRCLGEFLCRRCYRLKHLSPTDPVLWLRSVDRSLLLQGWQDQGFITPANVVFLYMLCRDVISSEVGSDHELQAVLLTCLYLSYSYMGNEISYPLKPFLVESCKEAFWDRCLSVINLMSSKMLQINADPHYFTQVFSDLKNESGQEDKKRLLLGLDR

[7] = target: Cyclin-C/Cyclin-dependent kinase 19 (Homo sapiens, UniProt Q9BWU1); test: Inhibition of CDK19/Cyclin C (unknown origin) by ADP-Glo kinase assay; assay type: protein-complex assay
Chain of Cyclin-C/Cyclin-dependent kinase 19 (Q9BWU1 whole entry): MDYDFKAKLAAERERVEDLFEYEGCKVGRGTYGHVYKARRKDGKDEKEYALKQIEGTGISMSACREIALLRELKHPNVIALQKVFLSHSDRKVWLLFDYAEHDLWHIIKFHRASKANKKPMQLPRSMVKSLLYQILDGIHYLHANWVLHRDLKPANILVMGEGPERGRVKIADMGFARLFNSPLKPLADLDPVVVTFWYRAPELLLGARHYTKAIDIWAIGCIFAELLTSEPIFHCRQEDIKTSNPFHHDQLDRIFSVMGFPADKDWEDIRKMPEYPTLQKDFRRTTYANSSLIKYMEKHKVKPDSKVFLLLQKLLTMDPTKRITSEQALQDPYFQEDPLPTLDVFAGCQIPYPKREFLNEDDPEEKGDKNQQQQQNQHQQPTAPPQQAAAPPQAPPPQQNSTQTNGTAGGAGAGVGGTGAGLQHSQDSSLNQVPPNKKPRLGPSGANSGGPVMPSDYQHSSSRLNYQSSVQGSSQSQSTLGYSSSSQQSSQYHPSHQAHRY
Chain of Cyclin-C/Cyclin-dependent kinase 19 (P24863 whole entry, further chain): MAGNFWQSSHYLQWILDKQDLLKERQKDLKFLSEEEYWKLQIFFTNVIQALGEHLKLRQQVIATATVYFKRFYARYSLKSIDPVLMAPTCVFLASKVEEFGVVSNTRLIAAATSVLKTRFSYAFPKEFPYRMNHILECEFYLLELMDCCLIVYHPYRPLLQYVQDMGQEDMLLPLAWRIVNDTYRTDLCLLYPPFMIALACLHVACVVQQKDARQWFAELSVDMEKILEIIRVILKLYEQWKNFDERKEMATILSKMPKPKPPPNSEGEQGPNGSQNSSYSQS

[8] = target: Cyclin-dependent kinase 4/cyclin D1 (Homo sapiens, UniProt P11802); test: Inhibition of CDK4/Cyclin D1 (unknown origin) by ADP-Glo kinase assay; assay type: protein-complex assay
CDK6/cyclin D1 = CDK6/cyclin D1 (Homo sapiens, UniProt Q00534); test: Inhibition of CDK6/cyclin D1 (unknown origin) by ADP-Glo kinase assay; assay type: protein-complex assay
CDK1/Cyclin E = CDK1/Cyclin E (Homo sapiens, UniProt P06493); test: Inhibition of CDK1/Cyclin E1 (unknown origin) by ADP-Glo kinase assay; assay type: protein-complex assay
Procedure, shortened: (§2)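 Kinase inhibition was measured by ADP-Glo assay. IC50 values are means of three independent experiments.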

VCaP [9] = test: Downregulation of RAD51 expression in human VCaP cells at 10 to 300 nM pretreated for 2 hrs followed by compound washout measured after 12 hrs by Western blot analysis; assay type: functional, cell-based; conditions: dose 10-300 nM
VCaP [10] = test: Upregulation of c-PARP expression in human VCaP cells at 10 to 300 nM pretreated for 2 hrs followed by compound washout measured after 12 hrs by Western blot analysis; assay type: functional, cell-based; conditions: dose 10-300 nM
Procedure, shortened: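 VCaP cells were grown in DMEM GlutaMAX with 10% FBS and P/S. After treatment they were washed with cold PBS and lysed in RIPA with protease inhibitors. Equal protein was run on 4–12% Bis-Tris SDS-PAGE, transferred to nitrocellulose, and probed for cleaved PARP with α-tubulin as loading control. Detection used HRP secondary antibodies.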

[11] = target: T1, Cyclin-dependent kinase 5/CDK5 activator 1; test: Inhibition of CDK5/p25NCK (unknown origin) by ADP-Glo kinase assay; assay type: protein-complex assay
CDK9/cyclin T1 = CDK9/cyclin T1 (Homo sapiens, UniProt P50750); test: Inhibition of CDK9/Cyclin T1 (unknown origin) by ADP-Glo kinase assay; assay type: protein-complex assay
[12] = target: Cyclin-Y/Cyclin-dependent kinase 16 (Homo sapiens, UniProt Q00536); test: Inhibition of CDK16/cyclin Y (unknown origin) by ADP-Glo kinase assay; assay type: protein-complex assay
CDK1/Cyclin A = CDK1/Cyclin A (Homo sapiens, UniProt P06493); test: Inhibition of CDK1/Cyclin A2 (unknown origin) by ADP-Glo kinase assay; assay type: protein-complex assay; procedure, shortened: as §2

Chain of Cyclin-dependent kinase 13 (Homo sapiens) (Q14004 whole entry, looked up): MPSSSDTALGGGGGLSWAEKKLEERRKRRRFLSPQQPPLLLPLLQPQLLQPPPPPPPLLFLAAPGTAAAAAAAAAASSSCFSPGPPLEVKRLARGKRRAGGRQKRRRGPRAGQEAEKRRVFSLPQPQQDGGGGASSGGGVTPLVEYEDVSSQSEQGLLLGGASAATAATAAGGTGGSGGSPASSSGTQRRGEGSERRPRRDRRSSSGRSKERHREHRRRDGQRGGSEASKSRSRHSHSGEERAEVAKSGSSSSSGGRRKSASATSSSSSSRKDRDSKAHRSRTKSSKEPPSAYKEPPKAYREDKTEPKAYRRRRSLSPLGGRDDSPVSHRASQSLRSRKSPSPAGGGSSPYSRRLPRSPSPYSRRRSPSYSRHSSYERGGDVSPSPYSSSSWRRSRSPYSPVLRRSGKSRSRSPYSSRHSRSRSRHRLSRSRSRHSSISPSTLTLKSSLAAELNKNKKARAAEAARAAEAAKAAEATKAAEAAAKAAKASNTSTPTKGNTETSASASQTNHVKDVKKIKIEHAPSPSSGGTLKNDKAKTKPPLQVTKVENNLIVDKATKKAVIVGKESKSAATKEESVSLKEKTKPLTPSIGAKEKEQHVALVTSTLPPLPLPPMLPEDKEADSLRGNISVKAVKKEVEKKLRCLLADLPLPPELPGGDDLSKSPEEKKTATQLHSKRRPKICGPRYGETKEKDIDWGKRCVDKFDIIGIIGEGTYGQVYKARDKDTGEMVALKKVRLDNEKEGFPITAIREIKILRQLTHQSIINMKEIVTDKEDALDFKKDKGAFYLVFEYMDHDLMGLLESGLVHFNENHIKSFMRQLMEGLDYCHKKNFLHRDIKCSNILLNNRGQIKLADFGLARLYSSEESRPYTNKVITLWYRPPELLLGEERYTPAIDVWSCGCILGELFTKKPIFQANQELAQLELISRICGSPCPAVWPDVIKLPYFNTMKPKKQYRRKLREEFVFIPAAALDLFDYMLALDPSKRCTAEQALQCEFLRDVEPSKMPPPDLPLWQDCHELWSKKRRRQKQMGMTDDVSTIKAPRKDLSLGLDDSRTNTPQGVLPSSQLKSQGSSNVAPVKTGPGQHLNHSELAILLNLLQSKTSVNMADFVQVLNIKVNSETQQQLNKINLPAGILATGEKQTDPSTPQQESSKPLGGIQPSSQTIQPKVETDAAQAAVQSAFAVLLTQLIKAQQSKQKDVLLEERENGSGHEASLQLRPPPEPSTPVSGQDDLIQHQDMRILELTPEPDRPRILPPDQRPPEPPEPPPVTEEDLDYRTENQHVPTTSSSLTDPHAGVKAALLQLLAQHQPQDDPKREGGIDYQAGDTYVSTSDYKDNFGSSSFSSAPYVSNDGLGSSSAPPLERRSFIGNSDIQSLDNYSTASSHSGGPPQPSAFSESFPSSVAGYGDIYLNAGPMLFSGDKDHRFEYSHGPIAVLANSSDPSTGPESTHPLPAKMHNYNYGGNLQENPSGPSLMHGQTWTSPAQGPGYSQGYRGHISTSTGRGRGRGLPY

SMILES: Cn1ncc(Cl)c1-c1cc(C(=O)N[C@H](CN)Cc2ccc(F)c(F)c2)oc1Cl
Activity (VCaP [3]): Active

SMILES: Cn1cc(-n2cnc3c(NCc4nc5cc(Cl)c(Cl)cc5[nH]4)nc(N4CCOCC4)nc32)cn1
inhibition (VCaP [4]): inactive

SMILES: Cn1cc(-c2ccc(N(C(=O)NCc3ccccc3)[C@H]3CC[C@H](Nc4ccc(C#N)cn4)CC3)cc2)ccc1=O
IC50 (CDK8/Cyclin C): > 10 µM
IC50 (CDK7/Cyclin H/MNAT1): 0.679 µM
IC50 (CDK9/Cyclin K): 0.716 µM
IC50 [6]: 5.07 µM
IC50 [7]: > 10 µM
IC50 [8]: 5.28 µM
IC50 (CDK6/cyclin D1): 8.79 µM
IC50 (CDK1/Cyclin E): > 10 µM
Activity (VCaP [9]): inactive
Activity (VCaP [10]): inactive
IC50 [11]: 4.86 µM
IC50 (CDK9/cyclin T1): 0.515 µM
IC50 [12]: > 10 µM
IC50 (CDK1/Cyclin A): > 10 µM

Now from value to compound:

Activity [1]: Active
Activity [2]: Active
SMILES: C=CC(=O)Nc1cc(N(C(=O)NCc2ccccc2)[C@H]2CC[C@H](Nc3ccc(C#N)cn3)CC2)ccc1N1CCC(N(C)C(=O)CCOCCOCCOCCOCCNC(=O)CCCC[C@@H]2SC[C@@H]3NC(=O)N[C@@H]32)CC1

IC50 (VCaP [5]): 0.0763 µM
SMILES: C=CC(=O)Nc1cc(N(C(=O)NCc2ccccc2)[C@H]2CC[C@H](Nc3ccc(C#N)cn3)CC2)ccc1N1C[C@H]2C[C@@H]1CN2C

IC50 (VCaP [5]): 0.0043 µM
SMILES: C=CC(=O)Nc1cc(N(C(=O)NCc2ccccc2)[C@H]2CC[C@H](Nc3ccc(C#N)cn3)CC2)ccc1N1CCN(C)[C@@H](C)C1
